From ChEMBL document CHEMBL1129741, “Synthesis and hypolipidemic activities of novel 2-[4-[diethoxyphosphoryl)methyl]phenyl]quinazolines and 4(3H)-quinazolinones” (J Med Chem, 1996)

Experiments:
Rattus norvegicus [1] = assay: Effect on change in plasma triglycerides (TG) in triton-induced hyperlipidemic rats after peroral administration of 100 mg/kg.; type: functional; settings: route oral
Rattus norvegicus [2] = assay: Effect on change in total cholesterol (TC) in triton-induced hyperlipidemic rats after peroral administration of 100 mg/kg.; type: functional; settings: route oral
[3] = Partition coefficient (logP) (HPLC); type: physicochemical; settings: octanol/water
How it was run: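 Apparent log P* was estimated from reverse-phase HPLC retention time against methyl, ethyl, n-propyl, n-butyl and n-hexyl benzoate standards. Column was C18 at 40 °C with mobile phase CH3OH/0.05 M […] pH 7.4 at 1.0 mL/min, and detection was UV at 230 nm.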

Rattus norvegicus [4] = assay: Effect on change in plasma triglycerides (TG) in triton-induced hyperlipidemic rats after po administration of 10 mg/kg; type: functional
Rattus norvegicus [5] = assay: Effect on change in total cholesterol (TC) in triton-induced hyperlipidemic rats after po administration of 10 mg/kg; type: functional

Structure (SMILES) | Change (Rattus norvegicus [1]) [%] | Change (Rattus norvegicus [2]) [%] | logP [3] | Change (Rattus norvegicus [4]) [%] | Change (Rattus norvegicus [5]) [%]
CCOP(=O)(Cc1ccc(-c2nc3ccc(Br)cc3c(=O)n2CC)cc1)OCC | <-42 | <-29 |  |  | 
CC(C)OP(=O)(Cc1ccc(-c2nc3ccc(Br)cc3c(=O)n2C)cc1)OC(C)C | <-37 | -11 | 4.88 |  | 
CCOP(=O)(Cc1ccc(-c2nc3ccc(Br)cc3c(=O)n2CC(=O)O)cc1)OCC | 13 | 5 |  |  | 
CCOP(=O)(Cc1ccc(-c2nc(OC)c3cc(OC)c(OC)cc3n2)cc1)OCC | <-86 | <-60 | 4.51 |  | 
CCOP(=O)(Cc1ccc(-c2nc(O)c3c(F)cccc3n2)cc1)OCC | -8 | -8 | 3.13 |  | 
CCOP(=O)(Cc1ccc(-c2nc(OCc3ccc(Br)cc3F)c3cc(Br)ccc3n2)cc1)OCC | -4 | <-12 |  |  | 
CCOP(=O)(Cc1ccc(-c2nc3cc(OC)c(OC)cc3c(=O)n2Cc2ccccc2)cc1)OCC | <-85 | <-60 | 4.49 | < -30 | < -15
CCOP(=O)(Cc1ccc(-c2nc(O)c3ccccc3n2)cc1)OCC |  |  | 2.55 |  | 
COc1nc(-c2ccc(CP(=O)(OC)OC)cc2)nc2ccc(Br)cc12 | -9 | -9 | 5.61 |  | 
COc1cc2nc(-c3ccc(CP(=O)(OC)OC)cc3)nc(O)c2cc1OC | -11 | -18 | 2.6 |  | 
CCOP(=O)(Cc1ccc(-c2nc(OC)c3c(F)cccc3n2)cc1)OCC | -28 | -25 | 5.13 |  | 
CCOP(=O)(Cc1ccc(-c2nc3cccc(F)c3c(=O)n2C)cc1)OCC | -12 | <-15 | 3.18 |  | 
C=CCn1c(-c2ccc(CP(=O)(OCC)OCC)cc2)nc2cc(OC)c(OC)cc2c1=O |  |  |  | <-61 | <-41
C=CCOc1nc(-c2ccc(CP(=O)(OCC)OCC)cc2)nc2cc(OC)c(OC)cc12 | <-71 | <-35 |  |  | 
COc1cc2nc(-c3ccc(CP(=O)(OC)OC)cc3)nc(OC)c2cc1OC | <-52 | <-48 | 3.75 |  | 
CCOP(=O)(Cc1ccc(-c2nc3ccc(Br)cc3c(=O)n2Cc2ccc(Br)cc2F)cc1)OCC | -16 | -1 |  |  | 
CCOP(=O)(Cc1ccc(-c2nc(OCc3ccccc3)c3cc(OC)c(OC)cc3n2)cc1)OCC | <-40 | <-21 |  |  | 

Structure (SMILES) | Change (Rattus norvegicus [1]) [%] | Change (Rattus norvegicus [2]) [%] | logP [3] | Change (Rattus norvegicus [4]) [%] | Change (Rattus norvegicus [5]) [%]
C=CCOc1nc(-c2ccc(CP(=O)(OCC)OCC)cc2)nc2ccc(Br)cc12 | -18 | -2 |  |  | 
CCOP(=O)(Cc1ccc(-c2nc(Oc3ccccc3)c3cc(Br)ccc3n2)cc1)OCC | <16 | 4 | 7.67 |  | 
CCOP(=O)(Cc1ccc(-c2nc3ccccc3c(=O)n2C)cc1)OCC | <31 | 38 | 3.29 |  | 
COc1cc2nc(-c3ccc(CP(=O)(OC(C)C)OC(C)C)cc3)nc(OC)c2cc1OC | <-81 | < -60 | 5.53 |  | 
COc1cc2nc(-c3ccc(CP(=O)(OC(C)C)OC(C)C)cc3)n(C)c(=O)c2cc1OC | <-81 | <-58 | 4.2 | -8 | -4
CCOc1nc(-c2ccc(CP(=O)(OCC)OCC)cc2)nc2ccc(Br)cc12 | <-29 | -14 | 7.01 |  | 
CCOP(=O)(Cc1ccc(-c2nc(OC)c3ccccc3n2)cc1)OCC | -5 | 56 | 5.26 |  | 
CCOP(=O)(Cc1ccc(-c2nc(OC)c3cc(Br)ccc3n2)cc1)OCC | 2 | 1 | 6.37 |  | 
CCOP(=O)(Cc1ccc(-c2nc3cc(OC)c(OC)cc3c(=O)n2C)cc1)OCC | <-86 | <-51 | 3.41 | -21 | -11
COc1cc2nc(-c3ccc(CP(=O)(OC(C)C)OC(C)C)cc3)nc(O)c2cc1OC | -32 | <-35 | 4.38 |  | 
CCOP(=O)(Cc1ccc(-c2nc(O)c3cc(OC)c(OC)cc3n2)cc1)OCC | -37 | <-22 | 3.36 |  | 
CCOP(=O)(Cc1ccc(-c2nc3ccc(Br)cc3c(=O)n2Cc2ccccc2)cc1)OCC | <-54 | <-34 | 5.17 |  | 
COc1cc2nc(-c3ccc(CP(=O)(OC)OC)cc3)n(C)c(=O)c2cc1OC | <-41 | <-27 | 2.65 |  | 
CCOP(=O)(Cc1ccc(-c2nc(OCC(=O)O)c3cc(Br)ccc3n2)cc1)OCC | -2 | -14 |  |  | 
CCOP(=O)(Cc1ccc(-c2nc3ccc(Br)cc3c(=O)n2C)cc1)OCC | <-35 | <-16 | 4.09 |  | 
C=CCn1c(-c2ccc(CP(=O)(OCC)OCC)cc2)nc2ccc(Br)cc2c1=O | <-43 | <-25 |  |  | 
CCOP(=O)(Cc1ccc(C(=O)Nc2ccc(Br)cc2C#N)cc1)OCC [IBROLIPIM] | < -85 | < -69 | 3.21 | -54 | -27
